{
  "source": "paper PMC4607565",
  "about": "(Bioorganic & medicinal chemistry letters, 2015)",
  "key": {"[1]": {"test_system": "extracellular TG2 in WI-38 fibroblasts", "assay": "5-BP incorporation into extracellular matrix proteins of WI-38 fibroblasts", "type": "cell-based", "summary_of_the_method": "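WI-38 fibroblasts were grown to confluence, then pre-incubated with vehicle (1% DMSO) or test compound for 30 min. Cells were then given 200 μM 5-(biotinamido)pentylamine for 3 h, fixed and stained. Transamidation was scored as 5-BP incorporated into extracellular matrix proteins, imaged at 5 fields sampled across each well.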"}, "[2]": {"target": "T1, TG2 S2A mutant (E396Q/N398S/D400N) (Homo sapiens, UniProt P21980, D400N/E396Q/N398S)", "T1 sequence (P21980 1-687 E396Q/N398S/D400N)": "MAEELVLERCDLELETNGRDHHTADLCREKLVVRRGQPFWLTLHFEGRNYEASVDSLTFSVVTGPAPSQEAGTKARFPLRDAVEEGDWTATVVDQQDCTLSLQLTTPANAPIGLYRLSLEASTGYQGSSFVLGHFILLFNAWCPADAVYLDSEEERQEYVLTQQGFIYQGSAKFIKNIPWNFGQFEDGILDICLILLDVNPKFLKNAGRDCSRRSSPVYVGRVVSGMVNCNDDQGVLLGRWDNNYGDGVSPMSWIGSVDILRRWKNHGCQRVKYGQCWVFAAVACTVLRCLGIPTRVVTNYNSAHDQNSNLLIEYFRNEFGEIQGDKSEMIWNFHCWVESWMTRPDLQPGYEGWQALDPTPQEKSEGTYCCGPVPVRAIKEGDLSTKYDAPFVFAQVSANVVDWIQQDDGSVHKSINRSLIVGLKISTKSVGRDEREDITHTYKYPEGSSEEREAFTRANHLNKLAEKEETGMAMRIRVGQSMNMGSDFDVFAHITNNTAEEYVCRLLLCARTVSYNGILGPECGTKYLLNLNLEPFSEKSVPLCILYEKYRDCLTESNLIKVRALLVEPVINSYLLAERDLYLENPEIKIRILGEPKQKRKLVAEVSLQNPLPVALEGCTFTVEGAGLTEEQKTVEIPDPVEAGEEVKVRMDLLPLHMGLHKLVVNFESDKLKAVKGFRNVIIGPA", "assay": "deamidation activity of S2A mutant", "type": "biochemical", "details": "[TG2] = 2.5 μM; [Ca2+] = 5 mM"}, "[3]": {"target": "T2, truncated form of human TG2 (1-466) (Homo sapiens, UniProt P21980)", "T2 sequence (P21980 1-466)": "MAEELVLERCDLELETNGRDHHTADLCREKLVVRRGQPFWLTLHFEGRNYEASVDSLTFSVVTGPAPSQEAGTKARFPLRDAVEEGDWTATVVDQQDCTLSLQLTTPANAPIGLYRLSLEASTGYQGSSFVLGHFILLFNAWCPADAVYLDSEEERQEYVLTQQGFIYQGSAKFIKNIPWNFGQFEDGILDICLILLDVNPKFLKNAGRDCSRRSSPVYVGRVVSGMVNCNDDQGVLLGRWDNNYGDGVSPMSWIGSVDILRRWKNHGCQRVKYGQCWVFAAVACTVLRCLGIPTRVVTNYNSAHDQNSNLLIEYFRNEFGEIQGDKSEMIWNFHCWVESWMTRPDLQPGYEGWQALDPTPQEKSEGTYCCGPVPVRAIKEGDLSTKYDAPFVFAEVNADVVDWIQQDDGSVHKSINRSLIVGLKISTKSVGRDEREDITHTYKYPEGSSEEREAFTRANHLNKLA", "assay": "deamidation activity of truncated TG2", "type": "biochemical", "details": "[TG2] = 0.5 μM; [Ca2+] = 5 mM", "summary_of_the_method": "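The truncated TG2 (residues 1-466) lacks both C-terminal beta-barrel domains and was expressed and purified. It was tested against wild-type TG2 in the deamidation assay at 0.5 μM enzyme and 5 mM Ca2+. Activity was normalized to each protein's own maximum, since kcat and KM differ between the two proteins.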"}, "TG2 [4]": {"target": "T3, TG2 (Homo sapiens, UniProt P21980)", "T3 sequence (P21980 1-687)": "T1 sequence (P21980 1-687 E396Q/N398S/D400N) with Q396E, S398N, N400D", "assay": "native PAGE analysis of open versus closed states"}, "[5]": {"target": "T4, R580A mutant of human TG2 (Homo sapiens, UniProt P21980, R580A)", "T4 sequence (P21980 1-687 R580A)": "T1 sequence (P21980 1-687 E396Q/N398S/D400N) with Q396E, S398N, N400D, R580A", "assay": "deamidation activity of R580A mutant", "type": "biochemical", "details": "[TG2] = 0.5 μM, [Ca2+] = 3 mM", "summary_of_the_method": "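Deamidation by wild-type and R580A TG2 was measured side by side with test compound and the GTP analog GMP-PNP, at 0.5 μM enzyme and 3 mM Ca2+.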"}, "TG2 [6]": {"target": "T3, TG2", "assay": "microtiter plate transamidation assay", "type": "biochemical", "summary_of_the_method": "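In a microtiter plate format, TG2 incorporated 5-BP into immobilized N,N-dimethylcasein. The incorporated biotin was quantified with streptavidin. Ca2+ was held at the sub-saturating level of 0.6 mM, and the test compound was assayed with or without the stable GTP analog GMP-PNP.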"}, "[7]": {"target": "T5, TG2 S2B mutant (E447Q/E451Q/E452Q/E454Q) (Homo sapiens, UniProt P21980, E447Q/E451Q/E452Q/E454Q)", "T5 sequence (P21980 1-687 E447Q/E451Q/E452Q/E454Q)": "T1 sequence (P21980 1-687 E396Q/N398S/D400N) with Q396E, S398N, N400D, E447Q, E451Q, E452Q, E454Q", "assay": "deamidation activity of S2B mutant", "type": "biochemical", "details": "[TG2] = 2.5 μM; [Ca2+] = 5 mM"}, "human TG2 (V224 variant)": {"target": "T6, human TG2 (V224 variant) (Homo sapiens, UniProt P21980)", "T6 sequence (P21980 1-687)": "T1 sequence (P21980 1-687 E396Q/N398S/D400N) with Q396E, S398N, N400D", "assay": "coupled GDH assay of TG2 deamidation of Cbz-Gln-Gly", "type": "biochemical", "details": "for mode of inhibition / activation: V224 TG2"}, "TG2 [8]": {"target": "TG2", "details": "cited from earlier work"}, "[9]": {"target": "T4, R580A mutant of human TG2", "details": "cited from earlier work"}, "TG2 [10]": {"target": "T3, TG2", "details": "active site-directed irreversible inhibitor; cited from earlier work"}},
  "note": "Substitutions are numbered along the chain they refer to. pKd: −log10 of the molar value. Entries after “also recorded” stand apart in the source; their conditions may differ. Where two headings read alike, the source gives them in different places.",
  "data": [
    {"compound": "COc1ccccc1C(=O)/C=C1/C(=O)Nc2cccc(Cl)c21", "note": "[CK-IV-55]", "values": [
      {"measurement": "extracellular TG2 activity (5-BP incorporation)", "setting": "[1]; 1 μM compound, 200 μM 5-BP, 3 h", "value": "activation of extracellular TG2"},
      {"measurement": "extracellular TG2 activity (5-BP incorporation)", "setting": "[1]; 10 μM compound, 3 h", "value": "TG2 activity was suppressed compared to the 1 μM case"},
      {"measurement": "inhibitory effect on S2A mutant compared with wild-type", "setting": "[2]", "value": "comparable inhibitory effect"},
      {"measurement": "extent of inhibition of TG2 (1-466)", "setting": "[3]", "value": "total antagonist"},
      {"measurement": "influence on relative distribution of open versus closed states of TG2", "setting": "TG2 [4]", "value": "did not have a measurable influence"},
      {"measurement": "agonistic effect in the presence of GMP-PNP", "setting": "[5]; R580A mutant", "value": "evident"},
      {"measurement": "inhibitory potency in R580A mutant versus wild-type", "setting": "[5]", "value": "unaltered"},
      {"measurement": "effect on transamidating activity of TG2", "setting": "TG2 [6]; 0.6 mM Ca2+ alone", "value": "agonism was not observed"},
      {"measurement": "effect on transamidation activity of TG2", "setting": "TG2 [6]; 0.6 mM Ca2+ and 100 μM GMP-PNP", "value": "markedly enhanced"},
      {"measurement": "effect on activity of S2B mutant", "setting": "[7]", "value": "no effect"},
      {"measurement": "mode of inhibition / activation", "setting": "human TG2 (V224 variant); Lineweaver-Burk analysis", "value": "non-competitive inhibitor"},
      {"measurement": "extent of inhibition of wild-type TG2", "setting": "human TG2 (V224 variant); [TG2] = 0.5 μM, [Ca2+] = 5 mM", "value": "partial inhibitory character"},
      {"measurement": "effect on TG2 catalytic activity at sub-saturating Ca2+", "setting": "human TG2 (V224 variant); sub-saturating Ca2+, 0.5-0.7 mM (legend of Figure 4A: 0.5-0.8 mM)", "value": "weak but reproducible agonism; also recorded: activated TG2"}
    ]},
    {"compound": "O=C1Nc2cccc(Cl)c2/C1=C\\C(=O)c1ccc(Cl)cc1", "note": "[CK-IV-67]", "values": [
      {"measurement": "extracellular TG2 activity (5-BP incorporation)", "setting": "[1]; concentrations not given (data not shown)", "value": "higher absolute concentrations of the latter inhibitor were required to see elevated 5-BP incorporation"}
    ]},
    {"compound": "[Ca+2]", "note": "[Ca^2+, reference compound]", "values": [
      {"measurement": "pKd", "setting": "TG2 [8]; read-out: Kd, high-affinity Ca2+ binding site, one site (S1)", "value": "~6.00"},
      {"measurement": "pKd", "setting": "TG2 [8]; read-out: Kd, lower-affinity Ca2+ binding sites, five sites", "value": "~3.00"},
      {"measurement": "mode of inhibition / activation", "setting": "human TG2 (V224 variant); Lineweaver-Burk analysis", "value": "competitive activator"},
      {"measurement": "Ka, activation of V224 TG2", "setting": "human TG2 (V224 variant); Lineweaver-Burk analysis, [TG2] = 0.5 μM", "value": "0.6 ± 0.3", "unit": "mM"}
    ]},
    {"compound": "Nc1nc2c(ncn2[C@@H]2O[C@H](COP(=O)(O)OP(=O)(O)NP(=O)(O)O)[C@@H](O)[C@H]2O)c(=O)[nH]1", "note": "[GMP-PNP, reference compound]", "values": [
      {"measurement": "inhibition of R580A mutant", "setting": "[9]", "value": "attenuated"},
      {"measurement": "mode of inhibition / activation", "setting": "human TG2 (V224 variant); Lineweaver-Burk analysis", "value": "competitive inhibitor"}
    ]},
    {"compound": "Ac-P(DON)LPF-NH2", "values": [
      {"measurement": "effect on TG2 conformation", "setting": "TG2 [10]", "value": "locks TG2 in the open state"}
    ]}
  ]
}
